# Results taken from ChEMBL document CHEMBL1141034, “Optimization of the in vitro and in vivo properties of a novel series of 2,4,5-trisubstituted imidazoles as potent cholecystokinin-2 (CCK2) antagonists” (J Med Chem, 2005).
# Calls of active or inactive are those of the source. No cut-off for these calls is given here.
# Target: T1, Cholecystokinin receptor type A (Cavia porcellus, UniProt Q63931)
# T1 sequence (Q63931 whole entry): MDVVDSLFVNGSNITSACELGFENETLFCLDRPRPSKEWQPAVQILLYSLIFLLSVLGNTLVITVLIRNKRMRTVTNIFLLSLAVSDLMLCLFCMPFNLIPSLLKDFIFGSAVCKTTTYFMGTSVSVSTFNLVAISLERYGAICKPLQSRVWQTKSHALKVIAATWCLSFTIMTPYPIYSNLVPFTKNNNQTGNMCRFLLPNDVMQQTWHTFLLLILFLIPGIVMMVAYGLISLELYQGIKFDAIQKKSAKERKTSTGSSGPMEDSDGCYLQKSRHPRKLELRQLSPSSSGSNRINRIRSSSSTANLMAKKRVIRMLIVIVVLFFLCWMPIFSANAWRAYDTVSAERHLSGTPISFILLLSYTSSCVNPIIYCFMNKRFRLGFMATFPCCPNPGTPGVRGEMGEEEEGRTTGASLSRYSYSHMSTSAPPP
# Assay: Concentration required to inhibit the binding of 20 pM [125I]BH-CCK-8S radioligand to guinea pig pancreas CCK1 receptor
# Settings: not given
# In short: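 CCK1 sites on guinea pig pancreatic cells. Competition with 20 pM [125I]BH-CCK-8S, reported as pKI. At least three separate experiments give ± SEM. Where only two experiments were run, no error is given (approximate SEM 0.1 log units).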
row,SMILES,Ki [nM]
1,Cc1cc(C)c(-c2nc(C(=O)Nc3cccc(C(=O)O)c3)c(COC34CC5CC(CC(C5)C3)C4)[nH]2)c(C)c1,537
2,CC(C)c1nc(C(=O)Nc2cccc(C(=O)O)c2)c(CCC23CC4CC(CC(C4)C2)C3)[nH]1,1450
3,Cc1cccc(C)c1-c1nc(C(=O)Nc2cccc(C(=O)O)c2)c(CCC23CC4CC(CC(C4)C2)C3)[nH]1,> 10000
4,Cc1ccccc1-c1nc(C(=O)Nc2cccc(CC(=O)O)c2)c(CCC23CC4CC(CC(C4)C2)C3)[nH]1,398
5,O=C(O)c1cccc(NC(=O)c2[nH]c(C3CCCCC3)nc2CCC23CC4CC(CC(C4)C2)C3)c1,575
6,Cc1ccccc1-c1nc(C(=O)Nc2cccc(C(=O)O)c2)c(CCC23CC4CC(CC(C4)C2)C3)[nH]1,661
7,O=C(O)c1cccc(NC(=O)c2nc(C34CCC(CC3)CC4)[nH]c2COC23CC4CC(CC(C4)C2)C3)c1,776
8,CC1(c2nc(C(=O)Nc3cccc(C(=O)O)c3)c(CCC34CC5CC(CC(C5)C3)C4)[nH]2)CCCCC1,562
9,O=C(O)c1cccc(NC(=O)c2[nH]c(-c3ccc4ccccc4c3)nc2CC2CCCCCC2)c1,2510
10,Cc1cc(C)c(-c2nc(C(=O)Nc3cccc(C(=O)O)c3)c(CCC34CC5CC(CC(C5)C3)C4)[nH]2)c(C)c1,724
11,Cc1ccc(NC(=O)c2nc(-c3ccccc3C)[nH]c2CCC23CC4CC(CC(C4)C2)C3)cc1C(=O)O,417
12,Cc1ccc(-c2nc(C(=O)Nc3cccc(C(=O)O)c3)c(CCC34CC5CC(CC(C5)C3)C4)[nH]2)c(C)c1,617
13,O=C(O)c1cccc(NC(=O)c2cc(-c3ccc4ccccc4c3)[nH]c2CC2CCCCCC2)c1,3020
14,Cc1ccccc1-c1cc(C(=O)Nc2cccc(C(=O)O)c2)c(CCC23CC4CC(CC(C4)C2)C3)[nH]1,2190
15,O=C(O)c1cccc(NC(=O)c2nc(C3CCCCC3)[nH]c2COC23CC4CC(CC(C4)C2)C3)c1,562
16,O=C(O)c1cccc(NC(=O)c2[nH]c(C3CCCC3)nc2CCC23CC4CC(CC(C4)C2)C3)c1,525
17,Cc1ccccc1-c1nc(C(=O)Nc2cccc(C(=O)O)c2)c(CCC2CCCCC2)[nH]1,295
18,O=C(O)c1cccc(NC(=O)c2cc(-c3ccccc3)[nH]c2CCC23CC4CC(CC(C4)C2)C3)c1,2090

# Target: T2, Gastrin/cholecystokinin type B receptor (Canis lupus familiaris, UniProt P30552)
# T2 sequence (P30552 whole entry): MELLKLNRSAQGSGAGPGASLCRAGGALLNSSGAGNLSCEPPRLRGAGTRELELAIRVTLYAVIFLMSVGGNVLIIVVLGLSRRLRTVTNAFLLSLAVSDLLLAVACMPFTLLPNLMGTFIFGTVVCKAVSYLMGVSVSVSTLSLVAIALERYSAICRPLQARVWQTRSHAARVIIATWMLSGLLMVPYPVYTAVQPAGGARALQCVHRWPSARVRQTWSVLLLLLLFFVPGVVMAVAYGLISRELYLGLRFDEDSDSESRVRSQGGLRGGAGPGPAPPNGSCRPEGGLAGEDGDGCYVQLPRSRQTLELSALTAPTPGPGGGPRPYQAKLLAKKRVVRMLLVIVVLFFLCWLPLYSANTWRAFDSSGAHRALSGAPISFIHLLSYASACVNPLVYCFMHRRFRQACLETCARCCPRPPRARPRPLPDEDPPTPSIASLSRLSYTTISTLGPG
# Assay: Concentration required to inhibit the binding of [125I]-BH-CCK-8S radioligand to canine gastric mucosa CCK2 receptor
# Settings: not given
# In short: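 Canine gastric mucosa. Competition with [125I]BH-CCK-8S for CCK2 binding sites, reported as pIC50 ± SEM.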
row,SMILES,IC50 [nM]
1,Cc1cc(C)c(-c2nc(C(=O)Nc3cccc(C(=O)O)c3)c(COC34CC5CC(CC(C5)C3)C4)[nH]2)c(C)c1,63.1
2,O=C(O)c1cccc(NC(=O)c2[nH]c(C3CCCCC3)nc2CCC23CC4CC(CC(C4)C2)C3)c1,29.5
3,O=C(O)c1cccc(NC(=O)c2nc(C3CCCCC3)[nH]c2COC23CC4CC(CC(C4)C2)C3)c1,19.5

# Target: T3, Gastrin/cholecystokinin type B receptor (Canis lupus familiaris) (UniProt P30552)
# T3 sequence (whole entry): T2 sequence (P30552 whole entry)
# Assay: Percent inhibition (i.v., 1.0 mg/Kg) against dog CCK2 receptor
# Settings: not given
# In short: (§1)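 Conscious dogs given a bolus iv or intraduodenally during pentagastrin-stimulated acid secretion. Result is the peak percentage inhibition of acid output in the first four collection periods (1 h) after dosing, ± SEM, with the number of replicates stated.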
row,SMILES,inhibition [%]
1,Cc1cc(C)c(-c2nc(C(=O)Nc3cccc(C(=O)O)c3)c(COC34CC5CC(CC(C5)C3)C4)[nH]2)c(C)c1,61
2,O=C(O)c1cccc(NC(=O)c2[nH]c(C3CCCCC3)nc2CCC23CC4CC(CC(C4)C2)C3)c1,40
3,O=C(O)c1cccc(NC(=O)c2nc(C3CCCCC3)[nH]c2COC23CC4CC(CC(C4)C2)C3)c1,76

# Target: T3, Gastrin/cholecystokinin type B receptor (Canis lupus familiaris)
# Assay: Percent inhibition (i.d., 10.0 mg/Kg) against dog CCK2 receptor
# Settings: not given
# In short: as §1
row,SMILES,inhibition [%]
1,O=C(O)c1cccc(NC(=O)c2[nH]c(C3CCCCC3)nc2CCC23CC4CC(CC(C4)C2)C3)c1,46

# Target: T4, Gastrin/cholecystokinin type B receptor (Mus musculus, UniProt P56481)
# T4 sequence (P56481 whole entry): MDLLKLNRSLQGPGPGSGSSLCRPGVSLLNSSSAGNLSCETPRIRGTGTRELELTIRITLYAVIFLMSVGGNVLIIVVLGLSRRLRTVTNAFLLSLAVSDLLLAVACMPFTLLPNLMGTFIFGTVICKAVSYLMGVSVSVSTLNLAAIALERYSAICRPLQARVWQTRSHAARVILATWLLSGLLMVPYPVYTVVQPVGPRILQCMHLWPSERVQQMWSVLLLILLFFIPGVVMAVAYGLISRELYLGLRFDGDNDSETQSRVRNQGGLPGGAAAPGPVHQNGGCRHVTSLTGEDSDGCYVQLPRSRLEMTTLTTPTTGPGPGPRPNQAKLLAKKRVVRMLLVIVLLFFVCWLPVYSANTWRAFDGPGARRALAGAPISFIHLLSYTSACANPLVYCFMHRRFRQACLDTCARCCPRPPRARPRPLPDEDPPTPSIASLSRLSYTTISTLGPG
# Assay: Concentration required to inhibit the binding of 20 pM [125I]-BH-CCK-8S radioligand to mouse cortical membrane CCK2 receptor
# Settings: not given
# In short: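 Mouse cerebral cortex homogenates. Competition with 20 pM [125I]BH-CCK-8S for CCK2 sites, reported as pKI. At least three separate experiments give ± SEM. Where only two experiments were run, no error is given (approximate SEM 0.1 log units).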
row,SMILES,Ki [nM]
1,Cc1cc(C)c(-c2nc(C(=O)Nc3cccc(C(=O)O)c3)c(COC34CC5CC(CC(C5)C3)C4)[nH]2)c(C)c1,13.8
2,Cc1cccc(C)c1-c1nc(C(=O)Nc2cccc(C(=O)O)c2)c(CCC23CC4CC(CC(C4)C2)C3)[nH]1,141
3,O=C(O)c1cccc(NC(=O)c2nc(C34CCC(CC3)CC4)[nH]c2COC23CC4CC(CC(C4)C2)C3)c1,27.5
4,Cc1cc(C)c(-c2nc(C(=O)Nc3cccc(C(=O)O)c3)c(CCC34CC5CC(CC(C5)C3)C4)[nH]2)c(C)c1,26.9
5,O=C(O)c1cccc(NC(=O)c2nc(C3CCCCC3)[nH]c2COC23CC4CC(CC(C4)C2)C3)c1,13.5
6,O=C(O)c1cccc(NC(=O)c2[nH]c(C3CCCC3)nc2CCC23CC4CC(CC(C4)C2)C3)c1,39.8
7,Cc1ccccc1-c1nc(C(=O)Nc2cccc(C(=O)O)c2)c(CCC2CCCCC2)[nH]1,617

# Tested on: not listed separately
# Assay: Lipophilicity was measured in octanol/buffer (pH 7.4)
# Assay type: physicochemical
# Settings: not given
# In short: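 log D from partition between octanol and buffer at pH 7.4, given ± error.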
row,SMILES,logD
1,Cc1cc(C)c(-c2nc(C(=O)Nc3cccc(C(=O)O)c3)c(COC34CC5CC(CC(C5)C3)C4)[nH]2)c(C)c1,3.02
2,O=C(O)c1cccc(NC(=O)c2[nH]c(C3CCCCC3)nc2CCC23CC4CC(CC(C4)C2)C3)c1,4.12
3,O=C(O)c1cccc(NC(=O)c2nc(C3CCCCC3)[nH]c2COC23CC4CC(CC(C4)C2)C3)c1,2.73

# Target: T5, Gastrin/cholecystokinin type B receptor (Rattus norvegicus, UniProt P30553)
# T5 sequence (P30553 whole entry): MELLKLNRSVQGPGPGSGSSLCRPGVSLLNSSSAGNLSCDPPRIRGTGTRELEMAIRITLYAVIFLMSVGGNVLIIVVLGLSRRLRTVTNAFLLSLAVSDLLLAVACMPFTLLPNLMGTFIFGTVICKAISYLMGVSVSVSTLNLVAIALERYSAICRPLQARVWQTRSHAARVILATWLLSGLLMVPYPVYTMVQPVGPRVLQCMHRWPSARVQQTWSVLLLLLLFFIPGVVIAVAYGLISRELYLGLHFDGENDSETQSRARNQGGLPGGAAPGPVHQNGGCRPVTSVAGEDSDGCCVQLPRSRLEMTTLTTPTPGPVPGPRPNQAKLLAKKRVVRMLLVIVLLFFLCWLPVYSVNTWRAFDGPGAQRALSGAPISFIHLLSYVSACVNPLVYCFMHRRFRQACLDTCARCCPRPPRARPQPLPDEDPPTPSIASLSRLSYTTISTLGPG
# Assay: Antagonist activity against CCK2 receptor estimated from single shifts of pentagastrin concentration-effect curves in the isolated rat stomach
# Assay type: functional, tissue-based
# Settings: read-out: pA2 (converted)
row,SMILES,Kb [nM]
1,Cc1ccc(NC(=O)c2nc(-c3ccccc3C)[nH]c2CCC23CC4CC(CC(C4)C2)C3)cc1C(=O)O,33.1

# Target: T6, Gastrin/cholecystokinin type B receptor (Rattus norvegicus) (UniProt P30553)
# T6 sequence (whole entry): T5 sequence (P30553 whole entry)
# Assay: Antagonist activity against CCK2 receptor estimated from single shifts of pentagastrin concentration-effect curves in the isolated rat stomach; […]
# Assay type: functional, tissue-based
# Settings: not given
row,SMILES,pA2
1,Cc1ccccc1-c1nc(C(=O)Nc2cccc(CC(=O)O)c2)c(CCC23CC4CC(CC(C4)C2)C3)[nH]1,inactive
2,O=C(O)c1cccc(NC(=O)c2[nH]c(-c3ccc4ccccc4c3)nc2CC2CCCCCC2)c1,inactive
3,O=C(O)c1cccc(NC(=O)c2cc(-c3ccc4ccccc4c3)[nH]c2CC2CCCCCC2)c1,inactive
4,Cc1ccccc1-c1cc(C(=O)Nc2cccc(C(=O)O)c2)c(CCC23CC4CC(CC(C4)C2)C3)[nH]1,inactive
5,O=C(O)c1cccc(NC(=O)c2cc(-c3ccccc3)[nH]c2CCC23CC4CC(CC(C4)C2)C3)c1,inactive
